Screening results (PubChem)
Shown is part of a subset that was picked to be rich in hits.
T cruzi growth-1: blocks T. cruzi growth in NIH3T3 culture; inhibition, % at 8.34 µM; T. cruzi beta-gal in NIH3T3, GalScreen luminescence, 90 h; 5.9% of 77,000 active;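 active = mean inhibition above about 93%, with at least 55% of replicates each passing it, limit read from the data, passing the limit was not always enough; inconclusive = only one of those two conditions holds; inactive = neither condition holds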
IDH1 R132H inh: inhibitors of human IDH1 R132H; O75874; IDH1 R132H reductase, diaphorase/resazurin fluorescence, 60 min; inhibition, % at 10 µM; 0.18% of 70,000 active; AID 624101; in the data active = inhibition above about 34%; inconclusive = no clear call, values can overlap the other calls; inactive = below about 11%;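 also: 0% = DMSO and 100% = no enzyme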
KDM4C inh: blocks human GASC-1 (KDM4C) demethylase activity; GST-KDM4C 2-372, H3K9me3 peptide, LANCE TR-FRET; AID 720574; 0.15% of 96,000 active; inhibition, % at 12.5 µM; Q9H3R0;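 active = mean replicate inhibition above about 25%, with at least 55% of replicates also reaching it, limit read from the data, passing the limit was not always enough; inconclusive = only one of those two conditions met; inactive = neither condition met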
Target sequence (Q9H3R0 2-372 limits assumed): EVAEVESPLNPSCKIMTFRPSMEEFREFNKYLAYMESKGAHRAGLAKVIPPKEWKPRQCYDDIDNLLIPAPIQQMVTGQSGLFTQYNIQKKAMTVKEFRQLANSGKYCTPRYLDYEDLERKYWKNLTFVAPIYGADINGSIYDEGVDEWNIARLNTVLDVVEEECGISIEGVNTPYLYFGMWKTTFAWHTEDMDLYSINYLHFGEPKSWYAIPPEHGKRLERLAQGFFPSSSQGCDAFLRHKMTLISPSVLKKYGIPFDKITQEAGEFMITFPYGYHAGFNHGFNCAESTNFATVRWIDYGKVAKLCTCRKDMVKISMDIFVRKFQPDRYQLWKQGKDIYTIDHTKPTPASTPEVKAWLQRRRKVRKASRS
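System – N-terminal GST-fused human GASC-1 (KDM4C) fragment, residues 2-372 · Input – enzyme final amount 10 nM · Technique – LANCE TR-FRET, Eu antibody, ULight-streptavidin, EDTA, ex 340 nm, em 618/671 nm · Medium – HEPES buffer, pH 7.5, plus ascorbate · Incubation – enzyme reaction 30 min, then detection 60 min, both room temperature · Reagent – H3K9me3 peptide with Fe(II)/2OG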
T cruzi growth-2: inhibitors of T. cruzi proliferation; shares compounds with T cruzi growth-1; T. cruzi beta-gal in NIH3T3, GalScreen luminescence, 90 h; inhibition, % at 8.35 µM; 72% of 5,600 active;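 active = mean replicate inhibition above about 95% and at least 55% of replicates individually reaching it, limit read from the data; inconclusive = only one of the two criteria is met; inactive = neither criterion is met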
T cruzi growth-3: Trypanosoma cruzi proliferation inhibition | inhibition, % at 2.09 µM | 21% of 5,600 active | T. cruzi beta-gal in NIH3T3, GalScreen luminescence, 90 h | shares compounds with T cruzi growth-1;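 active = mean inhibition above about 95%, with at least 55% of replicates also reaching it, limit read from the data; inconclusive = meets just one of the two conditions; inactive = meets neither condition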;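 also: plate controls were neutral control median for no effect and positive control median for full effect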
3T3 cytotox: NIH/3T3 (mouse) viability loss | shares compounds with T cruzi growth-1 | AID 651742 | 14% of 5,600 active | NIH/3T3 viability, CellTiter-Glo ATP luminescence, 90 h | cytotoxicity (signal decrease), % at 8.35 µM;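 active = mean signal decrease across replicates above about 35% based on untreated-well scatter, with enough replicates individually passing, limit read from the data; inconclusive = no rule stated though some were filed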;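 also: 0% = median of neutral control wells and 100% = median of positive control wells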
NIH3T3 tox 2: NIH/3T3 (mouse) viability loss | shares compounds with T cruzi growth-1 | NIH/3T3 viability, CellTiter-Glo ATP luminescence, 90 h | 56% of 5,600 active | inhibition, % at 24.9 µM;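 active = mean loss of cell viability signal at or above a set limit, and enough replicates individually reaching it; inconclusive = meets only the mean limit or only the replicate share; inactive = meets neither condition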;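 also: 0% = median of neutral control wells and 100% = median of positive control wells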
Starred values were filed as active, the others as inactive; ? = inconclusive; nt = no result shown.

SMILES	T cruzi growth-1	IDH1 R132H inh	KDM4C inh	T cruzi growth-2	T cruzi growth-3	3T3 cytotox	NIH3T3 tox 2
C[C@H](CO)N1C[C@H](C)[C@H](CN(C)Cc2cccnc2)Oc2ncc(C#CCc3ccccc3)cc2C1=O	71	-4	7	nt	nt	nt	nt
Cc1ccc(CC(CC(=O)O)C(=O)Nc2ccccc2I)cc1 (centres undefined)	nt	0	nt	nt	nt	nt	nt
C[C@H](CO)N1C[C@H](C)[C@H](CN(C)C(=O)Nc2ccc(F)cc2)OCCCC[C@H](C)Oc2ccc(NC(=O)NC3CCCCC3)cc2C1=O	102*	nt	0	106*	71	12	11
C[C@@H]1CN([C@@H](C)CO)C(=O)c2cc(NC(=O)NC3CCCCC3)ccc2O[C@@H]1CN(C)Cc1ccc(Cl)c(Cl)c1	?	-6	1	97*	10	28	27
Cc1ccc(-c2ccc3c(c2)O[C@@H](CN(C)C(=O)Nc2ccccc2)[C@@H](C)CN([C@H](C)CO)S3(=O)=O)cc1	nt	-1	12	nt	nt	nt	nt
O=C(OC1C=C(CO)C2C(OC3OC(CO)C(O)C(O)C3O)OC=CC12O)c1ccc(O)cc1 (centres undefined)	nt	1	nt	nt	nt	nt	nt
COc1cccc(S(=O)(=O)N2CCCCN3[C@H](C2)[C@H](c2ccc(C#CC4CC4)cc2)[C@@H]3CO)c1	72	nt	-1	nt	nt	nt	nt
Cc1cc(C)c(S(=O)(=O)N(C)CC(=O)Nc2cc(C(F)(F)F)ccc2Cl)c(C)c1	nt	0	nt	nt	nt	nt	nt
CC(=O)N(C)C[C@H]1Oc2cc(C#CC3CCCC3)ccc2S(=O)(=O)N([C@@H](C)CO)C[C@@H]1C	93	nt	2	nt	nt	nt	nt
Cn1cnc(S(=O)(=O)N2CCCCN3[C@H](CO)[C@@H](c4ccc(-c5ccccc5F)cc4)[C@@H]3C2)c1	49	nt	-1	nt	nt	nt	nt
C[C@@H]1CN([C@@H](C)CO)C(=O)c2cccc(N(C)C)c2O[C@@H]1CN(C)Cc1ccc(C(F)(F)F)cc1	104*	0	-1	-25	4	20	?
Cc1ccc(S(=O)(=O)Nc2ccc3c(c2)C(=O)N([C@H](C)CO)C[C@H](C)[C@H](CN(C)S(=O)(=O)c2ccc(Cl)cc2)OCCCC[C@H](C)O3)cc1	112*	nt	-2	100*	107*	10	8
C[C@H]1CN([C@@H](C)CO)C(=O)c2cc(NC(=O)Cc3cn(C)c4ccccc34)ccc2O[C@@H]1CN(C)Cc1ccncc1	?	-1	-1	34	-25	6	30*
CC(C)NC(=O)Nc1ccc2c(c1)CC(=O)N([C@H](C)CO)C[C@H](C)[C@H](CN(C)S(=O)(=O)c1ccc(Cl)cc1)O2	102*	-9	-2	-52	-24	-30	9
Cc1ccccc1S(=O)(=O)N1[C@H](C#N)[C@H](c2ccc(-c3ccc(F)cc3)cc2)[C@@H]1CO	92	nt	-5	nt	nt	nt	nt
Cc1ccc(S(=O)(=O)N(C)C[C@@H]2OCCCC[C@H](C)Oc3ccc(NS(=O)(=O)c4cccs4)cc3C(=O)N([C@@H](C)CO)C[C@@H]2C)cc1	122*	nt	-2	98*	41	-11	-5
C[C@@H]1CN([C@@H](C)CO)S(=O)(=O)c2ccc(C#Cc3ccc(F)cc3)cc2O[C@@H]1CN(C)S(=O)(=O)c1ccc(F)cc1	114*	nt	0	106*	115*	26	43*
Cc1c(Cl)ccc2c(C(=O)NCCCn3cc(Br)cn3)cc(-c3ccncc3)nc12	nt	1	nt	nt	nt	nt	nt
CC(=O)N(c1ccc2oc3c(c2c1)CCCC3)S(=O)(=O)c1cccc2cccnc12	nt	0	nt	nt	nt	nt	nt
Cc1ccc(S(=O)(=O)Nc2ccc3c(c2)C(=O)N([C@@H](C)CO)C[C@H](C)[C@@H](CN(C)S(=O)(=O)c2ccc(F)cc2)OCCCC[C@@H](C)O3)cc1	nt	0	0	nt	nt	nt	nt
C[C@H]1CN([C@@H](C)CO)C(=O)c2cc(C#Cc3ccccn3)cnc2O[C@H]1CN(C)Cc1ccccc1	55	0	3	nt	nt	nt	nt
CC(C)(CO)NCc1ccc(-c2ccccc2)o1	nt	1	nt	nt	nt	nt	nt
C[C@@H]1CN([C@@H](C)CO)S(=O)(=O)c2ccc(C3=CCCC3)cc2O[C@H]1CN(C)C(=O)Cc1ccncc1	98*	nt	-1	80	15	-7	23
Cc1ccc(-c2ccc([C@H]3[C@@H](CO)N4CCCCN(C(=O)Nc5ccccc5)C[C@H]34)cc2)cc1	57	nt	-1	nt	nt	nt	nt
C/C=C/c1ccc([C@H]2[C@@H](C#N)N(c3ncc(CC)s3)[C@H]2CO)cc1	101*	nt	-1	106*	100*	2	18
SMILES	T cruzi growth-1	IDH1 R132H inh	KDM4C inh	T cruzi growth-2	T cruzi growth-3	3T3 cytotox	NIH3T3 tox 2
COc1cc(C(=O)NCC(=O)O)cc(OC)c1OC	nt	1	nt	nt	nt	nt	nt
C[C@H](NC(=O)C[C@H]1C[C@@H]2c3cc(NC(=O)Nc4ccc(C(F)(F)F)cc4)ccc3O[C@@H]2[C@@H](CO)O1)c1ccccc1	20	-1	0	nt	nt	nt	nt
COc1ccc(S(=O)(=O)N(C)C[C@H]2OCCCC[C@@H](C)Oc3ccc(NC(=O)Nc4ccc5c(c4)OCO5)cc3C(=O)N([C@H](C)CO)C[C@@H]2C)cc1	50	0	3	nt	nt	nt	nt
COc1ccc(S(=O)(=O)N(C)C[C@H]2OCCCC[C@@H](C)Oc3ccc(NC(=O)Nc4ccc(F)cc4)cc3C(=O)N([C@@H](C)CO)C[C@@H]2C)cc1	?	2	-4	nt	nt	nt	nt
COc1cc(C2NC(=S)NC(C)=C2C(=O)Nc2ccccc2Cl)ccc1OCC#N (centres undefined)	nt	0	nt	nt	nt	nt	nt
CC1(C)CC(n2c(SCC(N)=O)nc3c(c2=O)C2(CCCCC2)Cc2ccccc2-3)CCO1 (centres undefined)	nt	0	nt	nt	nt	nt	nt
C[C@@H]1CN([C@@H](C)CO)C(=O)c2cc(NS(=O)(=O)c3ccc(F)cc3)ccc2O[C@@H](C)CCCCO[C@@H]1CN(C)C(=O)Nc1cccc2ccccc12	101*	nt	0	104*	55	21	18
C[C@@H]1CCCCO[C@@H](CN(C)Cc2ccc(Cl)c(Cl)c2)[C@@H](C)CN([C@H](C)CO)C(=O)c2cc(NC(=O)Nc3ccc(F)cc3)ccc2O1	109*	nt	2	101*	109*	-6	-2
Cc1ccc(-c2ccc3c(c2)O[C@@H](CN(C)C(=O)C2CC2)[C@@H](C)CN([C@H](C)CO)S3(=O)=O)cc1	108	5	1	nt	nt	nt	nt
C[C@H](NC(=O)[C@H]1[C@H](CO)[C@H]2Cn3c(cccc3=O)[C@@H]1N2Cc1ccncc1)c1ccccc1	21	nt	-2	nt	nt	nt	nt
